Results from ChEMBL document CHEMBL4184339, “NMR Biochemical Assay for Oxidosqualene Cyclase: Evaluation of Inhibitor Activities on Trypanosoma cruzi and Human Enzymes” (J Med Chem, 2018).

How the values were obtained:
[1] = test system: Trypanosoma cruzi; test: Parasiticidal activity against amastigote stage of Trypanosoma cruzi Tulahuen infected in mouse brain fibroblast assessed as time duration of effect at 9.6 microM preincubated for 5 days followed by another 10 days incubation with fresh compound; type: functional
[2] = Selectivity ratio of IC50 for human C-terminal His6-tagged OSC to IC50 for Trypanosoma cruzi strain CL Brener C-terminal His6-tagged OSC
[3] = molecular target: T1, Lanosterol synthase (Homo sapiens, UniProt P48449); test: Inhibition of human C-terminal His6-tagged OSC expressed in Pichia pastoris GS115 using 2,3-oxidosqualene as substrate after 90 mins by 1H NMR method
T1 sequence (P48449 whole entry): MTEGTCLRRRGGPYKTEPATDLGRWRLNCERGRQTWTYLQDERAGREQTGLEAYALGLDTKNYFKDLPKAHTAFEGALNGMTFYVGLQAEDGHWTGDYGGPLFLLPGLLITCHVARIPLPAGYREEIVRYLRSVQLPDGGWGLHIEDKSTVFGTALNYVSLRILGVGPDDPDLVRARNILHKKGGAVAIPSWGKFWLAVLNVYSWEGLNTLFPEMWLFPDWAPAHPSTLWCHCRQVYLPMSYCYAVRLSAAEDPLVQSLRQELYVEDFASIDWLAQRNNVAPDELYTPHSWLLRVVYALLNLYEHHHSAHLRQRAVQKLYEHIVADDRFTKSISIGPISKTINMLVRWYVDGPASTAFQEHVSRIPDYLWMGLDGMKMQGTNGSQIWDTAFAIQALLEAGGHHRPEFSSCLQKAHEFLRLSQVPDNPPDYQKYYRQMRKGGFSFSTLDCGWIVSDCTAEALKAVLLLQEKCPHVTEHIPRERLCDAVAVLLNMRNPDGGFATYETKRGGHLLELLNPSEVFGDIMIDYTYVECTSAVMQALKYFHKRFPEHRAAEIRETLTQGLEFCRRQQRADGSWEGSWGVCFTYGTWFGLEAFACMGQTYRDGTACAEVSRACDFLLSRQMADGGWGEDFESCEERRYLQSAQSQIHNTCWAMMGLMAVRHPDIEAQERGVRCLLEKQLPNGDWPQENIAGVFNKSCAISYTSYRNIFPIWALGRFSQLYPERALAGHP
In short: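 Human OSC was expressed in Pichia pastoris GS115 using BMGY at 30 °C for 3 days, then BMMY methanol induction at 25 °C for 2 days. Purification included a Superdex 200 step, with buffers containing 0.2% Triton X-100 or 0.2–0.8% β-octylglucoside. Product was measured by NMR with factor analysis, and IC50 was fitted from the first-factor score.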

[4] = test system: Trypanosoma cruzi; test: Antiparasitic activity against epimastigote stage of Trypanosoma cruzi Tulahuen assessed as inhibition of parasite proliferation after 48 hrs by Alamar Blue assay; type: functional, organism-based
In short: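 Epimastigotes (one million per assay) were cultured in LIT medium with 10% newborn calf serum and co-incubated with compound. Afterwards, alamarBlue was added and fluorescence was read as a measure of viability.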

[5] = test system: Trypanosoma cruzi; test: Parasiticidal activity against amastigote stage of Trypanosoma cruzi Tulahuen infected in mouse brain fibroblast assessed as time duration of effect at 19.2 microM preincubated for 5 days followed by another 10 days incubation with fresh compound; type: functional
[6] = Inhibition of Trypanosoma cruzi strain CL Brener C-terminal His6-tagged OSC expressed in Pichia pastoris GS115 using 2,3-oxidosqualene as substrate after 20 mins by 1H NMR method
In short: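 T. cruzi OSC was expressed in Pichia pastoris GS115, first grown in BMGY ([…]glycerol) at 30 °C for 3 days and then induced in BMMY (1% methanol) at 25 °C for 2 days. Cells were homogenized in Tris-HCl pH 7.5 with 250 mM NaCl. Purification buffers contained 0.2% Triton X-100 or 0.2–1.2% β-octylglucoside. The substrate, 2,3-oxidosqualene, was in 10 mM sodium phosphate buffer with varied inhibitor. Reactions started with 19 nM enzyme (final) and ran at 37 °C for 20 min. Lanosterol was quantified by 1H NMR with factor analysis, and IC50 was taken from a fit of the first-factor score.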

[7] = test system: Trypanosoma cruzi; test: Parasiticidal activity against amastigote stage of Trypanosoma cruzi Tulahuen infected in mouse brain fibroblast assessed as time duration of effect at 10.9 microM preincubated for 5 days followed by another 10 days incubation with fresh compound; type: functional
[8] = test system: Trypanosoma cruzi; test: Parasiticidal activity against amastigote stage of Trypanosoma cruzi Tulahuen infected in mouse brain fibroblast assessed as time duration of effect at 21.8 microM preincubated for 5 days followed by another 10 days incubation with fresh compound; type: functional

Row | SMILES | Ratio IC50 [2] | IC50 [3] | IC50 [4] | Time [1] | Time [5] | IC50 [6] | Time [7] | Time [8]
1 | C=CCN(C)Cc1ccc(N2CCC(N(C)S(=O)(=O)c3ccc(Cl)cc3)CC2)cc1.Cl.Cl | 0.38 | 0.016 µM | 0.11 µM | 62 days | 80 days | 0.042 µM |  | 
2 | C=CCN(C)CCCCCCOc1ccc(C(=O)c2ccc(Br)cc2)c(F)c1 |  |  |  |  |  | 0.013 µM |  | 
3 | O=C(Cn1ccnc1[N+](=O)[O-])NCc1ccccc1 [BENZNIDAZOLE] |  |  |  | 35 days | 53 days |  |  | 

Now from value to compound, other results behind:

Row | Ratio IC50 [2] | IC50 [3] | IC50 [4] | SMILES | Time [1] | Time [5] | IC50 [6] | Time [7] | Time [8]
4 | 2.7 | 0.12 µM | 2.15 µM | CN(C)CCOc1ccc(OC2CCN(S(=O)(=O)c3ccc(F)cc3)CC2)cc1.Cl |  |  | 0.044 µM | 21 days | 29 days
5 | 1.6 | 0.23 µM |  | CN(C)Cc1ccc(N2CCC(N(C)S(=O)(=O)c3ccc(Cl)cc3)CC2)cc1 |  |  | 0.14 µM |  | 
